In ChEMBL document CHEMBL4706620, “Design, synthesis, biological activity evaluation of 3-(4-phenyl-1H-imidazol-2-yl)-1H-pyrazole derivatives as potent JAK 2/3 and aurora A/B kinases multi-targeted inhibitors” (Eur J Med Chem, 2021):
Active and inactive are the calls of the source. The calls are words filed in the database; no cut-off is given here.

How the values were obtained:
[1] = system: HCT-116; assay: Cell cycle arrest in human HCT116 cells assessed as accumulation at […] phase at 20 uM incubated for 48 hrs by propidium iodide staining based flow cytometric analysis (reference value: 2.01 %); assay type: functional
[2] = system: K562; assay: Cell cycle arrest in human K562 cells assessed as accumulation of diploid cells at G1 phase at 20 uM incubated for 48 hrs by propidium iodide staining based flow cytometric analysis (reference value: 56.33 %); assay type: functional
[3] = system: HCT-116; assay: Cell cycle arrest in human HCT116 cells assessed as accumulation at […] phase at 1 uM incubated for 48 hrs by propidium iodide staining based flow cytometric analysis (reference value: 2.01 %); assay type: functional
[4] = Cytotoxicity against HCoEpiC assessed as reduction in cell growth measured after 72 hrs by CCK8 assay; conditions: Homo sapiens
[5] = target: Tyrosine-protein kinase JAK2 (Homo sapiens, UniProt O60674); assay: Inhibition of JAK2 (unknown origin) incubated for 40 mins in presence of ATP by Kinase-glo luminescence assay
[6] = system: K562; assay: Cell cycle arrest in human K562 cells assessed as accumulation of diploid cells at S phase at 20 uM incubated for 48 hrs by propidium iodide staining based flow cytometric analysis (reference value: 35.94 %); assay type: functional
[7] = system: K562; assay: Cell cycle arrest in human K562 cells assessed as accumulation of diploid cells at S phase at 10 uM incubated for 48 hrs by propidium iodide staining based flow cytometric analysis (reference value: 35.94 %); assay type: functional
[8] = system: K562; assay: Cell cycle arrest in human K562 cells assessed as accumulation of diploid cells at G1 phase at 1 uM incubated for 48 hrs by propidium iodide staining based flow cytometric analysis (reference value: 56.33 %); assay type: functional
[9] = system: K562; assay: Cell cycle arrest in human K562 cells assessed as accumulation of diploid cells at G2 phase at 1 uM incubated for 48 hrs by propidium iodide staining based flow cytometric analysis (reference value: 7.73 %); assay type: functional
[10] = system: HUVEC; assay: Cytotoxicity against HUVEC assessed as reduction in cell growth measured after 72 hrs by CCK8 assay; assay type: cell-based; conditions: Homo sapiens
[11] = system: K562; assay: Cell cycle arrest in human K562 cells assessed as accumulation of diploid cells at G2 phase at 20 uM incubated for 48 hrs by propidium iodide staining based flow cytometric analysis (reference value: 7.73 %); assay type: functional
[12] = system: K562; assay: Cell cycle arrest in human K562 cells assessed as accumulation at […] phase at 10 uM incubated for 48 hrs by propidium iodide staining based flow cytometric analysis (reference value: 1.90 %); assay type: functional
[13] = target: Aurora kinase B (Homo sapiens, UniProt Q96GD4); assay: Inhibition of Aurora B (unknown origin) incubated for 40 mins in presence of ATP by Kinase-glo luminescence assay
In short: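 Kinase reaction at 30 °C for 40 min in 40 mM Tris pH 7.4, 10 mM MgCl2, 0.1 mg/ml BSA, 1 mM DTT, 10 µM ATP, kinase plus substrate; compounds added from 10% DMSO dilutions (1% DMSO final). Remaining ATP measured by Kinase-Glo Plus luminescence; IC50 from nonlinear regression, normalized dose-response fit.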

[14] = species on record: Homo sapiens; assay: Selectivity for JAK2 (unknown origin) over Aurora B (unknown origin)
[15] = target: T1, JAK2/JAK3 (Homo sapiens) (UniProt P52333+O60674); assay: Inhibition of JAK2/3 in human HCT116 cells assessed as inhibition of STAT5 phosphorylation at 1 to 20 uM measured after 48 hrs by Western blot analysis; assay type: cell-based; conditions: HCT-116, dose 1-20 µM
In short: (§1)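 K562 or HCT116 cells treated 48 h at 1, 10 and 20 µM alongside untreated control; lysed in cold RIPA, protein by BCA, SDS-PAGE, nitrocellulose transfer, 5% milk block, primary antibody overnight at 4 °C, secondary 1 h; p-Aurora A, p-Aurora B, p-STAT3, p-STAT5 probed with GAPDH loading control.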

[16] = target: T2, Tyrosine-protein kinase JAK3 (Homo sapiens, UniProt P52333); assay: Inhibition of JAK3 (unknown origin) incubated for 40 mins in presence of ATP by Kinase-glo luminescence assay
T2 sequence (P52333 whole entry): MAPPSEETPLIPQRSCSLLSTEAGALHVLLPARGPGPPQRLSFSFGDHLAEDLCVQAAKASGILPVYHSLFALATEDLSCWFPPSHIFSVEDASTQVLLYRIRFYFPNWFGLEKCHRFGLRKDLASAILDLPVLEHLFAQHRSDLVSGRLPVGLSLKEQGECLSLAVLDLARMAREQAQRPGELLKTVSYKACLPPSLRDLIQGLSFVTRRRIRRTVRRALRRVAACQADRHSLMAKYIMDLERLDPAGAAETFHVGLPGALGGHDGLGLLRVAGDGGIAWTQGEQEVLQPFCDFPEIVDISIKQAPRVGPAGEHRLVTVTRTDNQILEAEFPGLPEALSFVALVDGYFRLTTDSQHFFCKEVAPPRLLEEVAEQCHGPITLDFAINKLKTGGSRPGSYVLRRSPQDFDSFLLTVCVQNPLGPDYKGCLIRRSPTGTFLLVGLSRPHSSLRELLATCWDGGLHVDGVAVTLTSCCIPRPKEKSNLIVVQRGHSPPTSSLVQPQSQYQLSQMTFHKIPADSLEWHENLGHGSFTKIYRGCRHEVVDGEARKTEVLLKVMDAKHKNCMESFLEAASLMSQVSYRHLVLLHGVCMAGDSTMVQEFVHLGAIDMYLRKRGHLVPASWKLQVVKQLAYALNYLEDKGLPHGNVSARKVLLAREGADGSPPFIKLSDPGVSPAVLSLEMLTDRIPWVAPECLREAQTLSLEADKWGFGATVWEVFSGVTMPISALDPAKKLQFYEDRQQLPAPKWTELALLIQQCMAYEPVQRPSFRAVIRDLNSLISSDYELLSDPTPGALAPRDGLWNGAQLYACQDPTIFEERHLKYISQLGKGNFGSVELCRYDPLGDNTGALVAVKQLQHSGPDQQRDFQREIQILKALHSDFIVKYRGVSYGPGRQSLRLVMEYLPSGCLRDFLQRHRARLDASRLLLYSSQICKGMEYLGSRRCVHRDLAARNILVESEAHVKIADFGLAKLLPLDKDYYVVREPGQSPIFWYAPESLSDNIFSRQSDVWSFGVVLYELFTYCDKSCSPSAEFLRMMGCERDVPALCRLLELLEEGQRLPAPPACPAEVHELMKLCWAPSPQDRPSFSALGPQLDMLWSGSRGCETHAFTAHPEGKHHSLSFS

[17] = target: T1, JAK2/JAK3 (Homo sapiens); assay: Inhibition of JAK2/3 in human HCT116 cells assessed as inhibition of STAT3 phosphorylation at 1 to 20 uM measured after 48 hrs by Western blot analysis; assay type: cell-based; conditions: HCT-116, dose 1-20 µM; in short: as §1
[18] = species on record: Homo sapiens; assay: Selectivity for JAK3 (unknown origin) over Aurora A (unknown origin)
[19] = system: HCT-116; assay: Cell cycle arrest in human HCT116 cells assessed as accumulation of diploid cells at G1 phase at 1 uM incubated for 48 hrs by propidium iodide staining based flow cytometric analysis (reference value: 77.62 %); assay type: functional
[20] = system: HCT-116; assay: Cell cycle arrest in human HCT116 cells assessed as accumulation of diploid cells at G2 phase at 1 uM incubated for 48 hrs by propidium iodide staining based flow cytometric analysis (reference value: 10.46 %); assay type: functional

T1 sequence (O60674 whole entry, looked up, one chain of several): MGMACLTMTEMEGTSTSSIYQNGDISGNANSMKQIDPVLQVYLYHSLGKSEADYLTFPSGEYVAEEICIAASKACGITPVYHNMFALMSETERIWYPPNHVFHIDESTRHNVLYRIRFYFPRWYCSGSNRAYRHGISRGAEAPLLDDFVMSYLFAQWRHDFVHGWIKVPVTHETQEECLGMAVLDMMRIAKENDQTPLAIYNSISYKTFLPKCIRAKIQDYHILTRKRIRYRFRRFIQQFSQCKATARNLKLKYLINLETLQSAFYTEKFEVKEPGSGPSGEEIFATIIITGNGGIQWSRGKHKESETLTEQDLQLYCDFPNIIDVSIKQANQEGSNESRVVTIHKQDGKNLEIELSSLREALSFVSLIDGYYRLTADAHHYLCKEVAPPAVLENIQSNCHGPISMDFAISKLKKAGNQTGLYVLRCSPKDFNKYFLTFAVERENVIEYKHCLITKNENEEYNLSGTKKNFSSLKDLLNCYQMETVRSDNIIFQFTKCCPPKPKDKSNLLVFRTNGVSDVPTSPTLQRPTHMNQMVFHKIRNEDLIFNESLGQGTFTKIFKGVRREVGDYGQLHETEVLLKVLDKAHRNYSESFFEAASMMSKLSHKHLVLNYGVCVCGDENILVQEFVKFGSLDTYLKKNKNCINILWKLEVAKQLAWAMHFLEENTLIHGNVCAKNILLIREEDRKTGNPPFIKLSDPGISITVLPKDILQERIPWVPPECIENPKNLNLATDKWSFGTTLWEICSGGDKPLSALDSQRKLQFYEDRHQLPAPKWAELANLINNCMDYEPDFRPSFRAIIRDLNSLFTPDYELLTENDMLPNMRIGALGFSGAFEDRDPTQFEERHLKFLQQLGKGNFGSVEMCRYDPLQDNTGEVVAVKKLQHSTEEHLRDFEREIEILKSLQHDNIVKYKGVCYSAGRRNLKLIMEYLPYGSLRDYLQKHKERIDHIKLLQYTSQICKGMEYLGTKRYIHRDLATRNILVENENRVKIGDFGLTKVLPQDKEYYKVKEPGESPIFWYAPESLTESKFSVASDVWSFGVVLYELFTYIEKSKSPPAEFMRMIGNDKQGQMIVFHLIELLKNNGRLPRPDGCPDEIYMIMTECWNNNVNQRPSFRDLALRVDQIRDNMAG
Aurora kinase B, sequence (Q96GD4 whole entry): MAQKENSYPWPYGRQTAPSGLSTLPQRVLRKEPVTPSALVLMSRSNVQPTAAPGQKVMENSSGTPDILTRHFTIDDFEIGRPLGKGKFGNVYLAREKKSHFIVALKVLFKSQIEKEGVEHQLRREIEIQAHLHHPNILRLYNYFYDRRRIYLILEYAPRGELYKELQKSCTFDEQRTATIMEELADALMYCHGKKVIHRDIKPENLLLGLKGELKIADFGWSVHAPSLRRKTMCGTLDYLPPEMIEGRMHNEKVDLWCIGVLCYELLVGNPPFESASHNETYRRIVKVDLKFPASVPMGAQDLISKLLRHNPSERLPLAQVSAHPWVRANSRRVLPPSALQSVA
Tyrosine-protein kinase JAK2, sequence (O60674 whole entry): as the sequence (O60674 whole entry, looked up, one chain of several) above

IC50 [5]: 166 nM
IC50 [13]: 583 nM
Selectivity ratio [14]: 20
inhibition [15]: Active
IC50 [16]: 57 nM
inhibition [17]: Active
Selectivity ratio [18]: 20
Structure (SMILES): O=C(Nc1c[nH]nc1-c1nc(-c2ccc(CN3CCOCC3)cc2)c[nH]1)c1cccc(Cl)c1
Activity [1]: 1.98%
Activity [2]: 45.9%
Activity [3]: 2%
IC50 [4]: 31500 nM
Activity [6]: 35.1%
Activity [7]: 35.86%
Activity [8]: 56.05%
Activity [9]: 8.12%
IC50 [10]: 29000 nM
Activity [11]: 19%
Activity [12]: 2.09%
Activity [19]: 72.2%
Activity [20]: 13.34%
